Broadly, the IC50 is the point on the concentration scale where inhibition reaches its midpoint.

The nature of series [1]: Safety index, ratio of IC50 for HEK cells to IC50 for Entamoeba histolytica HM-1:IMSS. The format is toxicity, cell-based, HEK293. Conditions: human, HEK cells (versus Entamoeba histolytica HM-1:IMSS); read-out: Ratio IC50.
Series [2] in a line: Cytotoxicity against HEK cells after 44 hrs by MTT assay. Type of series: cell-based. The settings on record: Homo sapiens, HEK293, 44 h. Put shortly: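 Transformed human kidney epithelial (Graham) cells kept at 37 °C in 5% CO₂. Trypsinized cells at 0.5 million cells/ml plated with compounds for 44 h, then 2 mM MTT for a further 4 h. Formazan dissolved in DMSO, absorbance 540 nm with 690 nm reference, % viability vs controls. Three independent experiments.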
(Tetrazolium assays rely on reduction of a dye to a coloured formazan, in cell work by metabolically active cells.)

For series [3], the system named is Entamoeba histolytica. Nature of the series: Antiamnesic activity against Entamoeba histolytica HM-1:IMSS after 72 hrs by trypan blue exclusion assay. The format is functional, organism-based. In a few lines: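 Microdilution in TYIS-33 medium, trophozoites counted by haemocytometer with trypan blue viability check, 1.7 × 10⁴ organisms/well. Plates gassed with N₂ 10 min, 37 °C for 72 h. Washed with 0.9% NaCl, methanol-fixed, eosin-stained, dye released with 0.1 N NaOH, OD 490 nm. % inhibition vs log dose, IC50 by linear regression. Metronidazole standard. Three independent experiments.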

Where [4] appears, read: in the assay text read “Antiamoebic” for “Antiamnesic”.

On to `CC1(c2ccccn2)ON=C(c2ccccc2Cl)O1` (stereo unspecified), for which, in series [1], the selectivity ratio was more than 61.7. Also, the 50% inhibitory concentration (IC50) in series [2] was more than 100 µM; in series [3], 1.62 µM.
For the compound `CCc1ccc(C2ON=C(c3ccccc3Cl)O2)cc1` (stereo unspecified), in series [1], the selectivity ratio was more than 55.5. Also, the figures for the IC50 in series [2] and in series [3] were more than 100 µM and more than 1.8 µM, respectively.
For `CCc1ccc(C2ON=C(c3ccc(Cl)cc3)O2)cc1` (stereo unspecified), in that order: more than 55.5, more than 100 µM and more than 1.8 µM.
As to `CC1(c2cccc(Br)c2)ON=C(c2cccc(Cl)c2)O1` (stereo unspecified), in series [1], the selectivity ratio is more than 55.5. Also, the IC50 in series [2] is more than 100 µM; in series [3] it was more than 1.8 µM.
With `CCC1(c2cccc(Cl)c2)ON=C(c2ccc(Cl)cc2)O1` (stereo unspecified), the selectivity ratio in series [1] is more than 55.5. For the same compound, the figures for the IC50 in series [2] and in series [3] were more than 100 µM and more than 1.8 µM, respectively.
Turning to `Clc1ccc(C2=NOC(c3ccccc3Cl)O2)cc1` (stereo unspecified), the selectivity ratio in series [1] is more than 208. Moreover, the concentration for half-maximal inhibition (IC50) in series [2] was more than 100 µM; in series [3] it was 0.48 µM.
On to `Clc1ccc(C2=NOC(c3cccc(Cl)c3)O2)cc1` (stereo unspecified), for which the selectivity ratio in series [1] is more than 116. The IC50 in series [2] is more than 100 µM; in series [3] (setting [4]), 0.86 µM.
Take `CC1(c2ccc(Cl)cc2)ON=C(c2ccc(Cl)cc2)O1` (stereo unspecified): the selectivity ratio in series [1] was more than 55.5. Moreover, the results for the concentration for half-maximal inhibition (IC50) in series [2] and in series [3] were more than 100 µM and more than 1.8 µM, respectively.
As for `CC1(c2cccc(Br)c2)ON=C(c2ccc(Cl)cc2)O1` (stereo unspecified), in series [1], the selectivity ratio was more than 55.5. The results for the IC50 in series [2] and in series [3] were more than 100 µM and more than 1.8 µM, respectively.
Consider `Clc1ccc(C2=NOC(c3ccc(Cl)c(Cl)c3)O2)cc1` (stereo unspecified), for which, in series [1], the selectivity ratio was more than 88.5. In addition, the IC50 was more than 100 µM in series [2] and 1.13 µM in series [3] (setting [4]).
For `Clc1ccc(C2=NOC(c3ccc(Cl)cc3)O2)cc1` (stereo unspecified), in series [1], the selectivity ratio is more than 189. The figures for the IC50 in series [2] and in series [3] (setting [4]) were more than 100 µM and 0.53 µM, respectively.
Consider `Cc1ccc(C2ON=C(c3ccc(Cl)cc3)O2)cc1` (stereo unspecified), for which the selectivity ratio in series [1] was more than 55.5. Also, the IC50 in series [2] is more than 100 µM; in series [3] it was more than 1.8 µM.
On to `Clc1ccc(C2ON=C(c3ccccc3Cl)O2)cc1` (stereo unspecified), for which the selectivity ratio in series [1] is more than 196. The 50% inhibitory concentration (IC50) in series [2] is more than 100 µM; in series [3] it was 0.51 µM.
On to `Cc1ccc(C2ON=C(c3ccccc3Cl)O2)cc1` (stereo unspecified), for which the selectivity ratio in series [1] is more than 55.5. In addition, the figures for the IC50 in series [2] and in series [3] were more than 100 µM and more than 1.8 µM, respectively.
As for `CC1(c2ccc(Cl)cc2)ON=C(c2cccc(Cl)c2)O1` (stereo unspecified), the selectivity ratio in series [1] is more than 55.5. Besides, the 50% inhibitory concentration (IC50) was more than 100 µM in series [2] and more than 1.8 µM in series [3] (setting [4]).
As for `CCC1(c2cccc(Cl)c2)ON=C(c2cccc(Cl)c2)O1` (stereo unspecified), in series [1], the selectivity ratio is more than 55.5. For the same compound, the half-maximal inhibitory concentration (IC50) in series [2] is more than 100 µM; in series [3] it was more than 1.8 µM.
As for `Clc1cccc(C2=NOC(c3ccccc3Cl)O2)c1` (stereo unspecified), the selectivity ratio in series [1] was more than 161. Moreover, the results for the half-maximal inhibitory concentration (IC50) in series [2] and in series [3] (setting [4]) were more than 100 µM and 0.62 µM, respectively.
As for `CCC1(c2cccc(Cl)c2)ON=C(c2ccccc2Cl)O1` (stereo unspecified), in series [1], the selectivity ratio was more than 55.5. Moreover, the IC50 was more than 100 µM in series [2] and more than 1.8 µM in series [3].
`CC1(c2cccc(Br)c2)ON=C(c2ccccc2Cl)O1` (stereo unspecified): the selectivity ratio in series [1] was more than 55.5. In addition, the values for the 50% inhibitory concentration (IC50) in series [2] and in series [3] were more than 100 µM and more than 1.8 µM, respectively.
As for `Clc1ccccc1C1=NOC(c2ccccc2Cl)O1` (stereo unspecified), the selectivity ratio in series [1] was more than 244. Besides, the IC50 in series [2] was more than 100 µM; in series [3] it was 0.41 µM.
Regarding `Clc1cccc(C2=NOC(c3ccc(Cl)c(Cl)c3)O2)c1` (stereo unspecified), in series [1], the selectivity ratio is more than 82.6. For the same compound, the results for the IC50 in series [2] and in series [3] were more than 100 µM and 1.21 µM, respectively.
As for `Clc1cccc(C2=NOC(c3cccc(Cl)c3)O2)c1` (stereo unspecified), in series [1], the selectivity ratio is more than 110. In addition, the IC50 in series [2] was more than 100 µM; in series [3] (setting [4]) it was 0.91 µM.
On to `Clc1ccc(C2ON=C(c3ccccc3Cl)O2)cc1Cl` (stereo unspecified), for which the selectivity ratio in series [1] is more than 124. Also, the concentration for half-maximal inhibition (IC50) in series [2] was more than 100 µM; in series [3], 0.81 µM.
Turning to `Clc1ccc(C2ON=C(c3cccc(Cl)c3)O2)cc1` (stereo unspecified), the selectivity ratio in series [1] was more than 141. For the same compound, the half-inhibitory concentration (IC50) in series [2] is more than 100 µM; in series [3] (setting [4]), 0.71 µM.
For `CCc1ccc(C2ON=C(c3cccc(Cl)c3)O2)cc1` (stereo unspecified) the same measures were more than 55.5, more than 100 µM and more than 1.8 µM.
Consider `CCC1(c2cccc(Br)c2)ON=C(c2ccc(Cl)cc2)O1` (stereo unspecified), for which the selectivity ratio in series [1] is more than 55.5. For the same compound, the IC50 in series [2] was more than 100 µM; in series [3] it was more than 1.8 µM.
For `CC1(c2ccc(Cl)cc2)ON=C(c2ccccc2Cl)O1` (stereo unspecified), in that order: more than 55.5, more than 100 µM and more than 1.8 µM.
Turning to `CC1(c2ccccn2)ON=C(c2cccc(Cl)c2)O1` (stereo unspecified), the selectivity ratio in series [1] is more than 57.8. In addition, the concentration for half-maximal inhibition (IC50) in series [2] is more than 100 µM; in series [3] it was 1.73 µM.
As for `CC1(c2ccccn2)ON=C(c2ccc(Cl)cc2)O1` (stereo unspecified), the selectivity ratio in series [1] is more than 63.3. Also, the concentration for half-maximal inhibition (IC50) in series [2] is more than 100 µM; in series [3], 1.58 µM.
Take `Cc1ccc(C2ON=C(c3cccc(Cl)c3)O2)cc1` (stereo unspecified): in series [1], the selectivity ratio is more than 55.5. The IC50 in series [2] is more than 100 µM; in series [3] (setting [4]), more than 1.8 µM.
In the case of `CCC1(c2cccc(Br)c2)ON=C(c2cccc(Cl)c2)O1` (stereo unspecified), the selectivity ratio in series [1] was more than 55.5. The IC50 is more than 100 µM in series [2] and more than 1.8 µM in series [3].
For the compound `CCC1(c2cccc(Br)c2)ON=C(c2ccccc2Cl)O1` (stereo unspecified), the selectivity ratio in series [1] was more than 55.5. For the same compound, the figures for the IC50 in series [2] and in series [3] were more than 100 µM and more than 1.8 µM, respectively.
As for `Clc1cccc(C2ON=C(c3ccccc3Cl)O2)c1` (stereo unspecified), the selectivity ratio in series [1] is more than 139. Also, the IC50 in series [2] is more than 100 µM; in series [3] it was 0.72 µM.
For the compound `Cc1ncc([N+](=O)[O-])n1CCO` [METRONIDAZOLE], in series [1], the selectivity ratio is more than 55.5. Also, in series [2], the IC50 was more than 100 µM.

The values above are taken from ChEMBL document CHEMBL1153845, “New derivatives of 3,5-substituted-1,4,2-dioxazoles: synthesis and activity against Entamoeba histolytica” (Eur J Med Chem, 2009).
